Screens deposited in PubChem by several laboratories.
SENP1 inh: SENP1 (human) catalytic domain inhibition. recombinant SENP1 catalytic domain, CyPet-SUMO1-YPet FRET cleavage. 360,000 compounds, 0.21% hits. inhibition, % at 10 µM. Q9P0U3. AID 624204;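 active = inhibition at least 30% at 10 µM, raw YFP signal under a set limit, fluorescence ratio 0.5 to 1.5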
Target sequence (Q9P0U3 419-644 limits assumed): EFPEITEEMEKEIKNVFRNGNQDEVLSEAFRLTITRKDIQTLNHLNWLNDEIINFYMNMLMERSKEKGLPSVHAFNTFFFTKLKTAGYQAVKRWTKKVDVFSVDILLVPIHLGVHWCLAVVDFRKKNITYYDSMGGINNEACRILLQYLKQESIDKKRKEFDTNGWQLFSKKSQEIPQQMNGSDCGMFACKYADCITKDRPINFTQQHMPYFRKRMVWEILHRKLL
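Compound: 10 µM single point, 0.5% DMSO; Test system: hSENP1 catalytic domain, recombinant; Timing: 50 min reaction at room temperature; Technique: FRET, CFP and YFP emission; Control set: no-enzyme wells low, DMSO-plus-enzyme wells high control.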
ABHD5 PLIN5 PPI: inhibitors of human ABHD5-perilipin-5 interaction; Split G. princeps luciferase complementation, luminescence, 4 h; Q00G26+Q8WTS1; inhibition, % at 4 µM; 360,000 compounds, 0.78% hits;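 active = inhibition above the mean inhibition across every tested compound plus 3 SD, cut at about 22% in these data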
GRK2 aptamer HTS: blocks RNA aptamer binding to human GRK2; inhibition of aptamer binding, % at 10 µM; AID 488847; bead flow cytometry, FAM-aptamer displacement from GRK2; 330,000 compounds, 0.59% hits;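 active = inhibition of aptamer binding above 40%, roughly 3 SD of noise, on plates passing a quality check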;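 also: median bead fluorescence of bound FAM aptamer so fluorescent compounds give negative values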
Beta2AR agonist: activates human beta-2 adrenergic receptor causing internalization; Am2.2-beta2AR cells, FAP receptor internalization, flow cytometry; response, % (concentration not given with the values); 340,000 compounds, 0.43% hits; AID 504454;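 active = response above a set limit, near 3 SD of response in nonfluorescent compounds, cut at about 42% in these data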
Target sequence (P07550 whole entry, looked up): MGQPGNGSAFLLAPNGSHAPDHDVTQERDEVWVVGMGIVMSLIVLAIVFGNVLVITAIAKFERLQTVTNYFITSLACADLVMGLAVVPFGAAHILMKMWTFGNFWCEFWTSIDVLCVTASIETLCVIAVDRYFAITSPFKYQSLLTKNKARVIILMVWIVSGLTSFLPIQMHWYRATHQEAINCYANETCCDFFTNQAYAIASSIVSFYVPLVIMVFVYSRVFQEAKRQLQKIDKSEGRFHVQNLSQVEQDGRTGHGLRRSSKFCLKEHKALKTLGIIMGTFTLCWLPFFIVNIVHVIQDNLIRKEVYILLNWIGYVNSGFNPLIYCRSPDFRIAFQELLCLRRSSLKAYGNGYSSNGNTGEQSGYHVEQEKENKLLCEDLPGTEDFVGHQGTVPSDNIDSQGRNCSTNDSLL
NadD block: blocks S. aureus nicotinate mononucleotide adenylyltransferase | purified NadD enzyme, colorimetric absorbance read-out | inhibition, % at 20 µM | 360,000 compounds, 0.78% hits | AID 602399; in the data active = inhibition above about 26%
ABHD5 PLIN5 conf: confirmation of human ABHD5-PLIN5 interaction inhibitors. 2,200 compounds, 67% hits. biochemical ABHD5-PLIN5 interaction, luminescence. shares compounds with ABHD5 PLIN5 PPI. inhibition, % at 4 µM; in the data active = inhibition above about 23%
HNF4 counter: counter-screen for ABHD5-PLIN5 inhibitors: HNF4 split-luciferase | inhibition, % at 4 µM | 2,200 compounds, 77% hits | HNF4 dimerization, luminescence, biochemical | AID 651674 | shares compounds with ABHD5 PLIN5 PPI;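 active = mean inhibition across replicate wells exceeding the computed hit threshold, cut at about 13% in these data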;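 also: light from luciferase halves that rejoin when HNF4 fusion proteins dimerize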
Large screens that a line does not name were inactive (follow-up assays come after a bar, where shown). An excerpt weighted towards active compounds, which were near 2.5% of everything screened.

CC(=O)C1=C(S(=O)(=O)c2ccc(C)cc2)CS(=O)(=O)C1	ABHD5 PLIN5 PPI 29 (no result: GRK2 aptamer HTS) | ABHD5 PLIN5 conf 99 | HNF4 counter 110
CC(C)c1onc(C(=O)NC(C)c2ccccc2)c1[N+](=O)[O-] (stereo not drawn)	none
C#CCOCCOCCOCCNc1nc(N2CCN(C(=O)CCCCCCCCCCNC(=O)[C@H]([C@@H](C)CC)n3cc(CCCCN=C(N)N)nn3)CC2)nc(N2CCN(C(=O)CCCCCCCCCCNC(=O)[C@H](CCCN=C(N)N)n3cc(C[C@@H](C)CC)nn3)CC2)n1	none (no result: SENP1 inh, ABHD5 PLIN5 PPI, Beta2AR agonist, NadD block)
COc1cccc(NC(=O)CCc2nnc3ccc(NCc4ccco4)nn23)c1	ABHD5 PLIN5 PPI 28.8 | ABHD5 PLIN5 conf inactive | HNF4 counter inactive
CCN(C(=O)COC(=O)Cc1coc2cc(C)ccc12)c1c(N)n(Cc2ccccc2)c(=O)[nH]c1=O	none
CCCCCNC(=O)C(c1ccc(C#N)cc1)n1c(=O)c(-c2ccco2)nc2ccccc21 (stereo not drawn)	ABHD5 PLIN5 PPI 75.2 (no result: GRK2 aptamer HTS, Beta2AR agonist, NadD block) | ABHD5 PLIN5 conf 43.8 | HNF4 counter inactive
COc1cc(/C=C(/C#N)c2ccccc2)ccc1Oc1ccc([N+](=O)[O-])cn1	none
Clc1cccc(Cc2c(-c3ccco3)nc3ccc(Cl)cn23)c1	ABHD5 PLIN5 PPI 71 (no result: GRK2 aptamer HTS, Beta2AR agonist) | ABHD5 PLIN5 conf 86 | HNF4 counter 102
N#CC1=C(N)NC(=S)C(C(N)=O)C1c1ccccc1F (stereo not drawn)	ABHD5 PLIN5 PPI 38 | ABHD5 PLIN5 conf inactive | HNF4 counter 84
CCCCCNC(=O)C(c1ccccc1F)n1c(=O)c(-c2ccco2)nc2ccccc21 (stereo not drawn)	ABHD5 PLIN5 PPI 95.7 (no result: GRK2 aptamer HTS, Beta2AR agonist, NadD block) | ABHD5 PLIN5 conf 56.8 | HNF4 counter inactive
CC(C)[C@H](CN1CCC[C@H]1CN1C(N)=NC[C@@H]1Cc1ccccc1)N1C[C@@H](Cc2ccccc2)N(CCc2ccc(Cl)c(Cl)c2)C1=N	ABHD5 PLIN5 PPI 36 | ABHD5 PLIN5 conf 23 | HNF4 counter inactive
CC(C)CN(C(=O)CN(C)CC(=O)Nc1ccc(Cl)c(C(F)(F)F)c1)c1c(N)n(CC(C)C)c(=O)[nH]c1=O	none
O=C1Nc2ccccc2C1=Nc1cccc(Cl)c1	ABHD5 PLIN5 PPI 78 | ABHD5 PLIN5 conf inactive | HNF4 counter inactive
O=C(O)CCn1c(CO)nc2ccccc21	none
Cc1ccccc1OCC(=O)NC(=S)Nc1ccccc1N1CCN(S(C)(=O)=O)CC1	none
O=P(CCCCCCCCCP(=O)(c1ccccc1)c1ccccc1)(c1ccccc1)c1ccccc1	ABHD5 PLIN5 PPI 23.1 | ABHD5 PLIN5 conf inactive | HNF4 counter inactive
CC(=O)C(=Cc1ccc(Cl)cc1)C(=O)c1ccccc1	ABHD5 PLIN5 PPI 85 (no result: GRK2 aptamer HTS, Beta2AR agonist) | ABHD5 PLIN5 conf 102 | HNF4 counter 98
CC1=C(C)CS(=O)N(S(=O)(=O)c2ccc(Cl)cc2)C1 (stereo not drawn)	ABHD5 PLIN5 PPI 79.9 | ABHD5 PLIN5 conf 93.0 | HNF4 counter 108.8
COc1cc(C(CCN2CCCC(C)C2)c2c(OC)cc(OC)c3c(-c4ccccc4)cc(=O)oc23)cc(OC)c1OC (stereo not drawn)	ABHD5 PLIN5 PPI 27 (no result: GRK2 aptamer HTS) | ABHD5 PLIN5 conf inactive | HNF4 counter inactive
Oc1cccc(/C=N/NC(=S)Nc2cccnc2)c1O	none
COc1cccc(NC(=O)c2ccnc(N3CCC(C(=O)NCc4cc(OC)ccc4OC)CC3)c2)c1	none
Fc1ccc(C2CC(c3ccco3)=NN2c2ccccc2)cc1 (stereo not drawn)	none
CC1(C)CC[C@]2(C(=O)O)CC[C@]3(C)C(=CCC4[C@@]5(C)CC[C@H](O)C(C)(C)C5CC[C@]43C)C2C1 (stereo partly drawn)	none
COc1ccccc1NC(=S)NCc1ccc2c(c1)cc(C)n2C	none
CCN1C(=O)/C(=C\c2cn(-c3ccccc3)nc2-c2cccnc2)SC1=S	none (no result: GRK2 aptamer HTS)
Oc1ccc2sc(-c3ccccc3O)c(-c3ccc(OCCN4CCCCC4)cc3)c2c1	ABHD5 PLIN5 PPI 27 (no result: GRK2 aptamer HTS, Beta2AR agonist) | ABHD5 PLIN5 conf inactive
Cc1ccc(NS(=O)(=O)c2ccc3[nH]c(=O)c(=O)[nH]c3c2)cc1Cl	none
O=C(CSc1ccccc1)Nc1ccc2c(c1)C(=O)NC2=O	none
O=C(CC(Nc1ccc(Cl)cc1Cl)C(=O)O)c1ccccc1 (stereo not drawn)	ABHD5 PLIN5 PPI 78 | ABHD5 PLIN5 conf inactive | HNF4 counter 80
Cc1ccc(-c2nc(C)sc2CC(=O)NCc2ccco2)cc1	ABHD5 PLIN5 PPI 27 (no result: GRK2 aptamer HTS) | ABHD5 PLIN5 conf 27 | HNF4 counter 33
COc1ccc(NC(=O)/C=C/c2ccc(C)o2)cc1S(=O)(=O)N1CCOCC1	ABHD5 PLIN5 PPI 23.1 | ABHD5 PLIN5 conf inactive | HNF4 counter 17.4
CCSc1nnc(-c2c[nH]c3ccccc23)o1	ABHD5 PLIN5 PPI 98 | ABHD5 PLIN5 conf inactive | HNF4 counter inactive
COc1cccc(-c2sc3ccccc3c2-c2ccc(OCCN(C)C)cc2)c1	ABHD5 PLIN5 PPI 30, Beta2AR agonist 65 | ABHD5 PLIN5 conf inactive | HNF4 counter inactive
Cc1ccc(N=c2ssnc2Cl)cc1	none
Cc1c(N(C)C(=O)COc2ccc3ccccc3c2)c(=O)n(-c2ccccc2)n1C	none
COC(=O)C(=C/C(C)=C/c1cccnc1)C(=O)OC	ABHD5 PLIN5 PPI 34 | ABHD5 PLIN5 conf 54 | HNF4 counter 53
CN(C)Cc1c(C(=O)N/N=C/c2ccco2)nnn1-c1nonc1N	none
Cc1ccc(/C=C/C(=O)NCc2cccs2)o1	ABHD5 PLIN5 PPI 24.5 | ABHD5 PLIN5 conf inactive | HNF4 counter 18.0
CC(C)NC(=O)c1cc(C(=O)c2cc(Cl)ccc2O)coc1=N	none
Cc1ccccc1Nc1nc2nonc2nc1N1CCOCC1	ABHD5 PLIN5 PPI 25 | ABHD5 PLIN5 conf inactive | HNF4 counter inactive
N#C/C(=C/c1ccc(N2CCOCC2)o1)c1nc2ccccc2[nH]1	ABHD5 PLIN5 PPI 27 | ABHD5 PLIN5 conf 32 | HNF4 counter 50
CC1(C)CN(C(=S)Nc2ccc(F)cc2F)C1=O	none
c1ccc2sc(N3CCOCC3)nc2c1	none
Cc1ccc(S(=O)(=O)N2CCOCC2)cc1NC(=O)CSc1nnnn1C1CC1	none (no result: GRK2 aptamer HTS, Beta2AR agonist)
CC(=O)Nc1ccc(S(=O)(=O)N2c3ccc(F)cc3CCC2C)cc1 (stereo not drawn)	ABHD5 PLIN5 PPI 27 | ABHD5 PLIN5 conf 46 | HNF4 counter inactive
Cc1cc(O)c(-c2cc(O)c(C)cc2O)cc1O	ABHD5 PLIN5 PPI 44 | ABHD5 PLIN5 conf 37 | HNF4 counter 87
Cc1nn(-c2ccccc2)c(C)c1C(=O)OCC(=O)N(C)c1c(N)n(Cc2ccccc2)c(=O)[nH]c1=O	none
Cc1[nH]n(C(N)=S)c(=O)c1N=Nc1ccc([N+](=O)[O-])cc1Cl	none
COc1ccc(-c2sc3cc(OC)ccc3c2-c2ccc(OCCN3CCCCC3)cc2)cc1	ABHD5 PLIN5 PPI 25 (no result: GRK2 aptamer HTS, Beta2AR agonist) | ABHD5 PLIN5 conf inactive | HNF4 counter inactive
